Assay results reported in ChEMBL document CHEMBL1949566 (Bioorg Med Chem Lett, 2012).
The source made the active and inactive calls. The calls are words filed in the database; no cut-off is given here.

Columns and labels:
Rattus norvegicus [1] = species: Rattus norvegicus; experiment: Displacement of [125I]angiotensin 2 from angiotensin 2 receptor type 1 in Sprague-Dawley rat adrenal cortex membranes at 10 uM after 60 mins by gamma counting; format: cell membranes; details: Membrane
Rattus norvegicus [2] = experiment: Antihypertensive activity in iv dosed pithed rat model assessed as inhibition of angiotensin 2-induced pressor response by gould pressure transducer-coupled grass polygraphy; format: functional
In short: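 Pithed rats had blood pressure recorded by an arterial catheter to a pressure transducer/polygraph. After about 60 min of stabilization, AngII (100 ng/kg iv) was given three times at 15 min intervals to set a basal pressor response. Compound was then given iv, followed by AngII 100 ng/kg iv. ED50 for 50% inhibition of maximal pressor response came from the dose–pressure curve.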

Rattus norvegicus [3] = experiment: Ratio of losartan ED50 to compound ED50 for antihypertensive activity in iv dosed pithed rat model assessed as inhibition of angiotensin 2-induced pressor response; format: functional
[4] = biological target: T1, Type-1 angiotensin II receptor (Oryctolagus cuniculus, UniProt P34976); experiment: Antagonist activity at angiotensin 2 receptor type 1 in New Zealand White rabbit descending thoracic aorta rings assessed as inhibition of angiotensin 2-induced contraction preincubated for 30 mins prior angiotensin 2 challenge; format: functional, tissue-based
T1 sequence (P34976 whole entry): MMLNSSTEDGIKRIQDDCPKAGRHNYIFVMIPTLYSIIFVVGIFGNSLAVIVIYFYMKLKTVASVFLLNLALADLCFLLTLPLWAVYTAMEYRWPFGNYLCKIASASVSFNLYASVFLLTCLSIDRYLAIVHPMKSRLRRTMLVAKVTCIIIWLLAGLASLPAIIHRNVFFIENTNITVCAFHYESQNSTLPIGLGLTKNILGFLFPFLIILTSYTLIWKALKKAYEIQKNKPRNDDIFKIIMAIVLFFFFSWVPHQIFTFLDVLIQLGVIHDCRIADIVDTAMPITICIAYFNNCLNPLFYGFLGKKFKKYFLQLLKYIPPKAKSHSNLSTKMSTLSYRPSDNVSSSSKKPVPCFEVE
In short: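 Aortic rings held at 2 g resting tension and equilibrated 60 min with repeated washing in Krebs bicarbonate solution. Responsiveness was checked with AngII, then a control cumulative AngII concentration–contractile response curve was run. After washout, test substance was incubated 30 min and a second AngII curve obtained.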

[5] = Displacement of [125I]angiotensin 2 from angiotensin 2 receptor type 1 in Sprague-Dawley rat adrenal cortex membranes after 60 mins by gamma counting; format: cell membranes, Membrane
In short: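 Adrenal cortex membranes came from male Sprague–Dawley rats (200–250 g); the pellet was taken by differential centrifugation up to 100,000 g. Membranes (60–70 µg protein/assay) were suspended in 50 mM Tris–HCl, 10 mM MgCl2, 0.25% BSA, pH 7.4, with [125I]AngII (0.05 nM) and test compound (3×10^-12 to 10^-6 M, DMSO). Incubation ran 60 min at 25 °C and ended by GF/B filtration. IC50 is 50% inhibition of binding.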

Rattus norvegicus [6] = experiment: Antihypertensive activity in conscious spontaneously hypertensive rat assessed as decrease in mean arterial blood pressure at 10 mg/kg, po at 5 hrs post dose; format: functional, Artery; parameters: scale not given: the % may be the effect or the level left
In short: (§1)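 SHRs were acclimatized 10 weeks, then habituated for 7 days to 37 °C chamber prewarming for 10 min, restraint and a tail cuff with pulse sensor. After stabilization, 10 mg/kg was given orally.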

[7] = Apparent oral clearance in Sprague-Dawley rat at 3 mg/kg; format: ADME, organism-based; parameters: dose 3 mg/kg, route oral; details: in vivo
In short: (§2)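 Male Sprague–Dawley rats (n = 7) given a single oral dose of 3 mg/kg. AUC, Cmax, Tmax, t1/2, Cl/F and Vss/F were derived from plasma profiles and reported as mean ± S.D.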

[8] = Toxicity in po dosed mouse assessed maximum tolerated dose; format: organism-based; details: in vivo
In short: (§3)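 Maximum tolerated dose from a single oral administration.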

[9] = Cmax in Sprague-Dawley rat at 3 mg/kg, po; format: ADME, organism-based; parameters: dose 3 mg/kg, route oral; details: in vivo; in short: as §2
[10] = AUC in Sprague-Dawley rat at 3 mg/kg, po; format: ADME, organism-based; parameters: dose 3 mg/kg, route oral; details: plasma; in short: as §2
[11] = Tmax in Sprague-Dawley rat at 3 mg/kg, po; format: ADME, organism-based; parameters: dose 3 mg/kg, route oral; details: in vivo; in short: as §2
[12] = Toxicity in po dosed rat assessed maximum tolerated dose; format: organism-based; details: in vivo; in short: as §3
[13] = Half life in Sprague-Dawley rat at 3 mg/kg, po; format: ADME, organism-based; parameters: dose 3 mg/kg, route oral; details: in vivo; in short: as §2
Rattus norvegicus [14] = experiment: Effect on basal heart rate in furosemide treated rat high-renin model at 10 mg/kg, po up to 8 hrs; format: ADME, organism-based; parameters: dose 10 mg/kg, route oral; details: in vivo
In short: (§4)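 Furosemide 10 mg/kg sc was given 20 and 2 h before the experiment, with food and water withdrawn for 24 h. Mean arterial pressure and heart rate were recorded by polygraph. After about 60 min of stabilization, 10 mg/kg was given orally. Readings were taken at 20, 40 and 60 min, then every 30 min to 8 h.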

[15] = Oral steady-state volume of distribution in Sprague-Dawley rat at 3 mg/kg; format: ADME, organism-based; parameters: dose 3 mg/kg; details: in vivo, read-out: Vss/F; in short: as §2
Rattus norvegicus [16] = experiment: Drug excretion in Sprague-Dawley rat at 3 mg/kg, po; format: ADME, organism-based; parameters: dose 3 mg/kg, route oral; details: in vivo
Rattus norvegicus [17] = species: Rattus norvegicus; experiment: Ratio of losartan IC50 to compound IC50 for displacement of [125I]angiotensin 2 from angiotensin 2 receptor type 1 in Sprague-Dawley rat adrenal cortex membranes; format: cell membranes; details: Membrane
Rattus norvegicus [18] = experiment: Antihypertensive activity in conscious spontaneously hypertensive rat assessed as decrease in mean arterial blood pressure at 10 mg/kg, po up to 24 hrs; format: functional, organism-based; parameters: dose 10 mg/kg; details: Artery; in short: as §1
[19] = biological target: T2, Type-1 angiotensin II receptor (Oryctolagus cuniculus) (UniProt P34976); experiment: Antagonist activity at angiotensin 2 receptor type 1 in New Zealand White rabbit descending thoracic aorta rings assessed as inhibition of noradrenaline-induced contraction preincubated for 30 mins prior noradrenaline challenge; format: functional, tissue-based
T2 sequence (whole entry): T1 sequence (P34976 whole entry)

[20] = biological target: T2, Type-1 angiotensin II receptor (Oryctolagus cuniculus); experiment: Ratio of losartan IC50 to compound IC50 for antagonist activity at angiotensin 2 receptor type 1 in New Zealand White rabbit descending thoracic aorta rings; format: functional, tissue-based
Rattus norvegicus [21] = experiment: Antihypertensive activity in conscious spontaneously hypertensive rat assessed as decrease in mean arterial blood pressure at 10 mg/kg, po up to 5 hrs; format: functional, organism-based; parameters: dose 10 mg/kg; details: Artery; in short: as §1
[22] = biological target: T2, Type-1 angiotensin II receptor (Oryctolagus cuniculus); experiment: Antagonist activity at angiotensin 2 receptor type 1 in New Zealand White rabbit descending thoracic aorta rings assessed as inhibition of KCl-induced contraction preincubated for 30 mins prior KCl challenge; format: functional, tissue-based
Rattus norvegicus [23] = experiment: Antihypertensive activity in furosemide treated rat high-renin model assessed as decrease in mean arterial pressure at 10 mg/kg, po up to 8 hrs; format: functional, organism-based; parameters: dose 10 mg/kg; details: Artery; in short: as §4

Row | IC50 [4] | IC50 [5] | Compound | ED50 (Rattus norvegicus [2]) | other results
1 | – | – | CCCCc1nc(C)c(CC(=O)N(C)C)c(=O)n1Cc1ccc(-c2ccccc2-c2nnn[nH]2)cc1 | 0.018 mg/kg | inhibition (Rattus norvegicus [1]): 71.7%; Ratio ED50 (Rattus norvegicus [3]): 19
2 | 27.1 nM | – | CCCc1nc(C)c(CC(=O)O)c(=O)n1Cc1ccc(-c2ccccc2-c2nnn[nH]2)cc1 | – | –
3 | – | 306 nM | CCCCc1nc(C)c(CCC(=O)O)c(=O)n1Cc1ccc(-c2ccccc2-c2nnn[nH]2)cc1 | 0.094 mg/kg | inhibition (Rattus norvegicus [1]): 27.9%
4 | 2.51 nM | 131 nM | CCCCc1nc(C)c(CCC(=O)OCC)c(=O)n1Cc1ccc(-c2ccccc2-c2nnn[nH]2)cc1 | 0.066 mg/kg | –
5 | – | 60 nM | CCCCc1nc(C)c(CCC(=O)N2CCOCC2)c(=O)n1Cc1ccc(-c2ccccc2-c2nnn[nH]2)cc1 | 0.143 mg/kg | –
6 | – | 70.5 nM | CCCCc1nc(C)c(CCC(=O)N2CCCC2)c(=O)n1Cc1ccc(-c2ccccc2-c2nnn[nH]2)cc1 | 0.206 mg/kg | –
7 | – | 80 nM | CCCCc1nc(Cl)c(CO)n1Cc1ccc(-c2ccccc2-c2nnn[nH]2)cc1 [LOSARTAN] | 0.336 mg/kg | –
8 | – | 64.7 nM | CCCCc1nc(C)c(CCC(=O)N2CCCCC2)c(=O)n1Cc1ccc(-c2ccccc2-c2nnn[nH]2)cc1 | 0.164 mg/kg | –
9 | – | 9 nM | CCCCc1nc(C)c(CC(=O)N2CCSCC2)c(=O)n1Cc1ccc(-c2ccccc2-c2nnn[nH]2)cc1 | 0.038 mg/kg | –
10 | – | 59.3 nM | CCCCc1nc(C)c(CC(=O)N2CCC[C@H]2C(=O)OC)c(=O)n1Cc1ccc(-c2ccccc2-c2nnn[nH]2)cc1 | 0.043 mg/kg | –
11 | – | 63.3 nM | CCCCc1nc(C)c(CC(=O)N2CCCCC2)c(=O)n1Cc1ccc(-c2ccccc2-c2nnn[nH]2)cc1 | 0.063 mg/kg | inhibition (Rattus norvegicus [1]): 71.7%
12 | 4.69 nM | – | CCCc1nc(C)c(CC(=O)N(CC)CC)c(=O)n1Cc1ccc(-c2ccccc2-c2nnn[nH]2)cc1 | – | –
13 | – | – | CCCCc1nc(C)c(CC(=S)N(C)C)c(=O)n1Cc1ccc(-c2ccccc2-c2nnn[n-]2)cc1.O.O.O.[K+] | – | Activity (Rattus norvegicus [6]): 75%; CL/F [7]: 84 mL/min/kg; MTD [8]: > 2000 mg/kg; Cmax [9]: 242 ng/mL; AUC [10]: 678 ng·h/mL; Tmax [11]: 6 min; MTD [12]: > 2000 mg/kg; half-life [13]: 5.3 h; Activity (Rattus norvegicus [14]): Non-toxic; Vd/F [15]: 37.3 L/kg; Ae (Rattus norvegicus [16]): Active
14 | – | 28 nM | CCCCc1nc(C)c(CCC(=O)N2CCSCC2)c(=O)n1Cc1ccc(-c2ccccc2-c2nnn[nH]2)cc1 | 0.204 mg/kg | –
15 | 13.1 nM | 72.6 nM | CCCCc1nc(C)c(CCC(=O)N2CC(C)OC(C)C2)c(=O)n1Cc1ccc(-c2ccccc2-c2nnn[nH]2)cc1 (stereo unspecified) | 0.228 mg/kg | –
16 | – | 66.2 nM | CCCCc1nc(C)c(CC(=O)OCC)c(=O)n1Cc1ccc(-c2ccccc2-c2nnn[nH]2)cc1 | 0.108 mg/kg | –
17 | 1.03 nM | 24 nM | CCCCc1nc(C)c(CC(=O)N2CC(C)OC(C)C2)c(=O)n1Cc1ccc(-c2ccccc2-c2nnn[nH]2)cc1 (stereo unspecified) | 0.029 mg/kg | –
18 | 1.31 nM | 6.27 nM | CCCCc1nc(C)c(CC(=S)N(CC)CC)c(=O)n1Cc1ccc(-c2ccccc2-c2nnn[nH]2)cc1 | 0.023 mg/kg | –
19 | – | – | CCCCc1nc(C)c(CC(=S)N(C)C)c(=O)n1Cc1ccc(-c2ccccc2-c2nnn[nH]2)cc1 [listing 2 of 2 here] | – | Ratio IC50 (Rattus norvegicus [17]): 615; Activity (Rattus norvegicus [18]): Active; inhibition [19]: inactive; Ratio IC50 [20]: 145; Activity (Rattus norvegicus [21]): Active; inhibition [22]: inactive; Activity (Rattus norvegicus [23]): Active
20 | – | 58.5 nM | CCCCc1nc(C)c(CCC(=O)N2CCC[C@H]2C(=O)OC)c(=O)n1Cc1ccc(-c2ccccc2-c2nnn[nH]2)cc1 | 0.063 mg/kg | –
21 | 6.11 nM | 8.04 nM | CCCCc1nc(C)c(CC(=S)N2CCCCCC2)c(=O)n1Cc1ccc(-c2ccccc2-c2nnn[nH]2)cc1 | 0.034 mg/kg | –
22 | – | 17 nM | CCCCc1nc(C)c(CC(=O)N2CCC[C@H]2C(N)=O)c(=O)n1Cc1ccc(-c2ccccc2-c2nnn[nH]2)cc1 | 0.023 mg/kg | –
23 | – | 23 nM | CCCCc1nc(C)c(CC(=O)N2CCOCC2)c(=O)n1Cc1ccc(-c2ccccc2-c2nnn[nH]2)cc1 | 0.018 mg/kg | Ratio ED50 (Rattus norvegicus [3]): 19
24 | – | 431 nM | CCCCc1nc(C)c(CC(=O)O)c(=O)n1Cc1ccc(-c2ccccc2-c2nnn[nH]2)cc1 | 0.13 mg/kg | inhibition (Rattus norvegicus [1]): 3.65%
25 | 30.8 nM | – | CCCCc1nc(C)c(CC(=O)N(CC)CC)c(=O)n1Cc1ccc(-c2ccccc2-c2nnn[nH]2)cc1 | 0.089 mg/kg | –
26 | 1.58 nM | 59.2 nM | CCCCc1nc(C)c(CC(=O)N2CCCC2)c(=O)n1Cc1ccc(-c2ccccc2-c2nnn[nH]2)cc1 | 0.056 mg/kg | inhibition (Rattus norvegicus [1]): 76.7%

Row | Compound | IC50 [4] | IC50 [5] | ED50 (Rattus norvegicus [2]) | other results
27 | CCCCc1nc(C)c(CC(=S)N(C)C)c(=O)n1Cc1ccc(-c2ccccc2-c2nnn[nH]2)cc1 [listing 1 of 2 here] | 0.42 nM | 0.13 nM | 0.018 mg/kg | Ratio ED50 (Rattus norvegicus [3]): 19
28 | CCCCc1nc(C)c(CC(=O)N2CCN(C)CC2)c(=O)n1Cc1ccc(-c2ccccc2-c2nnn[nH]2)cc1 | – | 19 nM | – | –
